Experiments:
Type in all cases: cell-based
HeLa [1] = assay: Inhibition of SERCA in human HeLa cells assessed as increase in cytosolic calcium level at 1.56 x 10^-7M measured over 300 secs by Fluo-4 NW dye based FLIPR analysis relative to control
Summary of the method: (§1)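 HeLa cells were seeded at 25,000/well in MEM + 10% FBS and grown overnight at 37°C, 5% CO2. They were loaded with Fluo-4 NW (30 min at 37°C, then 30 min at RT). Compound was added in HBSS/20 mM HEPES, one point of a 10-point in-assay range (10 uM – 38 pM). Fluorescence (ex 470-495, em 515-575 nm) was read for 300 s. Peak signal was normalized to thapsigargin (=100%) and buffer (0.2% DMSO) controls.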

HeLa [2] = assay: Inhibition of SERCA in human HeLa cells assessed as increase in cytosolic calcium level at 1.00 x 10^-5M measured over 300 secs by Fluo-4 NW dye based FLIPR analysis relative to control; summary of the method: as §1
HeLa [3] = assay: Inhibition of SERCA in human HeLa cells assessed as increase in cytosolic calcium level at 3.81 x 10^-11M measured over 300 secs by Fluo-4 NW dye based FLIPR analysis relative to control; summary of the method: as §1
HeLa [4] = assay: Inhibition of SERCA in human HeLa cells assessed as increase in cytosolic calcium level at 6.25 x 10^-7M measured over 300 secs by Fluo-4 NW dye based FLIPR analysis relative to control; summary of the method: as §1
HeLa [5] = assay: Inhibition of SERCA in human HeLa cells assessed as increase in cytosolic calcium level at 2.50 x 10^-6M measured over 300 secs by Fluo-4 NW dye based FLIPR analysis relative to control; summary of the method: as §1
HeLa [6] = assay: Inhibition of SERCA in human HeLa cells assessed as increase in cytosolic calcium level at 9.77 x 10^-9M measured over 300 secs by Fluo-4 NW dye based FLIPR analysis relative to control
Summary of the method: (§2)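 HeLa cells seeded at 25,000/well in MEM + 10% FBS and kept overnight at 37°C, 5% CO2. They were loaded with FLUO-4 NW (30 min 37°C, then 30 min RT) in HBSS/20 mM HEPES. Compounds were added from DMSO in a 10-point titration (in-assay 10 uM–38 pM). Fluorescence (ex 470-495, em 515-575 nm) was read 300 s. Signal maxima were normalized to thapsigargin (100%) and buffer/0.2% DMSO controls. Three independent runs in duplicate.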

[7] = Inhibition of SERCA in human HeLa cells assessed as increase in cytosolic calcium level measured over 300 secs by Fluo-4 NW dye based FLIPR analysis
Summary of the method: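 Fluo-4 NW-loaded HeLa cells (25,000/well, overnight culture in MEM/10% FBS) received 10-point titrations (10 uM – 38 pM in-assay) in HBSS/20 mM HEPES. Fluorescence was recorded for 300 s. Peak signals, normalized to thapsigargin and 0.2% DMSO buffer controls, were fitted to a log agonist-response model. The midpoint concentration is reported as IC50. Values are mean ± SD of three independent determinations, each run in duplicate.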

HeLa [8] = assay: Inhibition of SERCA in human HeLa cells assessed as increase in cytosolic calcium level at 2.44 x 10^-9M measured over 300 secs by Fluo-4 NW dye based FLIPR analysis relative to control; summary of the method: as §2
HeLa [9] = assay: Inhibition of SERCA in human HeLa cells assessed as increase in cytosolic calcium level at 6.10 x 10^-10M measured over 300 secs by Fluo-4 NW dye based FLIPR analysis relative to control; summary of the method: as §2
HeLa [10] = assay: Inhibition of SERCA in human HeLa cells assessed as increase in cytosolic calcium level at 1.53 x 10^-10M measured over 300 secs by Fluo-4 NW dye based FLIPR analysis relative to control; summary of the method: as §2
HeLa [11] = assay: Inhibition of SERCA in human HeLa cells assessed as increase in cytosolic calcium level at 3.91 x 10^-8M measured over 300 secs by Fluo-4 NW dye based FLIPR analysis relative to control; summary of the method: as §1

`CCCCCCCC(=O)O[C@H]1[C@H]2C(=C(C)[C@@H]1OC(=O)[C@H](C)CC)[C@@H]1OC(=O)[C@@](C)(O)[C@@]1(O)[C@@H](OC(=O)CCC)C[C@]2(C)OC(C)=O` gave an inhibition (HeLa [1]) of 71.9 to 87.8%, an inhibition (HeLa [2]) of 87.4 to 108% and an inhibition (HeLa [3]) of -0.7 to 2.6%. For the same compound, the inhibition (HeLa [4]) was 91.7 to 104%, the inhibition (HeLa [5]) was 88.1 to 106% and the inhibition (HeLa [6]) was 1 to 7.1%. It also gave an IC50 [7] of 57.7 to 104 nM, an inhibition (HeLa [8]) of -1.6 to 3.6% and an inhibition (HeLa [9]) of -0.7 to 1.9%. The inhibition (HeLa [10]) was -4.3 to 1.5% and the inhibition (HeLa [11]) was 8.1 to 45.8%.
With `C/C=C(/C)C(=O)O[C@@H]1C[C@H]2C(=C1C)[C@@H]1OC(=O)[C@@](C)(O)[C@@]1(O)[C@@H](OC(=O)C=C(C)C)C[C@]2(C)OC(C)=O` the inhibition (HeLa [1]) was 12.1 to 55.6%, the inhibition (HeLa [2]) was 92 to 102% and the inhibition (HeLa [3]) was -2 to 1.7%. The inhibition (HeLa [4]) was 65.5 to 94.1%, the inhibition (HeLa [5]) was 87.1 to 102% and the inhibition (HeLa [6]) was -4.7 to 4.6%. For the same compound, the IC50 [7] was 204 to 268 nM, the inhibition (HeLa [8]) was -3.4 to 4.1% and the inhibition (HeLa [9]) was -3 to 3.3%. It also gave an inhibition (HeLa [10]) of -3.3 to 2.6% and an inhibition (HeLa [11]) of -1.7 to 10.7%.
With `C/C=C(/C)C(=O)O[C@H]1C(C)=C2[C@H]([C@@H]1OC(=O)CCCCCCC)[C@@](C)(OC(C)=O)C[C@H](OC(=O)CCC)[C@@]1(O)[C@H]2OC(=O)[C@@]1(C)O` [THAPSIGARGIN] the inhibition (HeLa [1]) was 67.6 to 103%, the inhibition (HeLa [2]) was 89 to 107% and the inhibition (HeLa [3]) was -2.3 to 2.9%. For the same compound, the inhibition (HeLa [4]) was 90.4 to 109%, the inhibition (HeLa [5]) was 92.9 to 105% and the inhibition (HeLa [6]) was -2.7 to 10.5%. It also gave an IC50 [7] of 28.5 to 51 nM, an inhibition (HeLa [8]) of -4.1 to 1.4% and an inhibition (HeLa [9]) of -5 to 0.6%. For the same compound, the inhibition (HeLa [10]) was -1.7 to 0.1% and the inhibition (HeLa [11]) was 37.6 to 75.1%.
With `C/C=C(/C)C(=O)O[C@H]1C(C)=C2[C@H]([C@@H]1OC(=O)CCCCCCC)[C@@](C)(OC(C)=O)C[C@H](OC(=O)[C@@H](C)CC)[C@@]1(O)[C@H]2OC(=O)[C@@]1(C)O` the inhibition (HeLa [1]) was 6.2 to 40.9%, the inhibition (HeLa [2]) was 89.4 to 110% and the inhibition (HeLa [3]) was -2.2 to 2.4%. It also gave an inhibition (HeLa [4]) of 88.4 to 101%, an inhibition (HeLa [5]) of 91.1 to 109% and an inhibition (HeLa [6]) of -1.3 to 3.8%. For the same compound, the IC50 [7] was 220 to 298 nM, the inhibition (HeLa [8]) was -1.6 to 2.8% and the inhibition (HeLa [9]) was -3.2 to 2.2%. It also gave an inhibition (HeLa [10]) of -4.2 to 2.5% and an inhibition (HeLa [11]) of 2.9 to 27.6%.
For `CCCCCCCC(=O)O[C@H]1[C@H]2C(=C(C)[C@@H]1OC(=O)CC(C)C)[C@@H]1OC(=O)[C@@](C)(O)[C@@]1(O)[C@@H](OC(=O)CCC)C[C@]2(C)OC(C)=O`, the inhibition (HeLa [2]) was 89.7 to 96.6%, the inhibition (HeLa [3]) was -8 to 21.4% and the inhibition (HeLa [4]) was 40.2 to 84.1%. For the same compound, the inhibition (HeLa [5]) was 72.4 to 91.7% and the IC50 [7] was 310 to 576 nM.
`CCCCCCCC(=O)O[C@H]1[C@H]2C(=C(C)[C@@H]1OC(=O)c1cccs1)[C@@H]1OC(=O)[C@@](C)(O)[C@@]1(O)[C@@H](OC(=O)CCC)C[C@]2(C)OC(C)=O` showed an inhibition (HeLa [1]) of 52.4 to 84.4%, an inhibition (HeLa [2]) of 92.9 to 102% and an inhibition (HeLa [3]) of -5.9 to 0.6%. It also gave an inhibition (HeLa [4]) of 68.8 to 103%, an inhibition (HeLa [5]) of 79.6 to 105% and an IC50 [7] of 71.5 to 117 nM. For the same compound, the inhibition (HeLa [11]) was -7.5 to 25.7%.
`C/C=C(/C)C(=O)O[C@H]1C(C)=C2[C@H]([C@@H]1OC(=O)CCCCC)[C@@](C)(OC(C)=O)C[C@H](OC(=O)CCC)[C@@]1(O)[C@H]2OC(=O)[C@@]1(C)O` showed an inhibition (HeLa [1]) of 64.9 to 94.4%, an inhibition (HeLa [2]) of 86.6 to 100% and an inhibition (HeLa [3]) of -2.5 to 2%. It also gave an inhibition (HeLa [4]) of 90.8 to 104%, an inhibition (HeLa [5]) of 91.1 to 105% and an inhibition (HeLa [6]) of -2.2 to 7.9%. It also gave an IC50 [7] of 73 to 90 nM, an inhibition (HeLa [8]) of -5.9 to 4.6% and an inhibition (HeLa [9]) of -4.6 to 4.1%. It also gave an inhibition (HeLa [10]) of -2.1 to 3.5% and an inhibition (HeLa [11]) of 5.8 to 30.7%.
For `CCCCCCCC(=O)O[C@H]1[C@H]2C(=C(C)[C@@H]1OC(=O)c1sccc1C)[C@@H]1OC(=O)[C@@](C)(O)[C@@]1(O)[C@@H](OC(=O)CCC)C[C@]2(C)OC(C)=O`, the inhibition (HeLa [1]) was 57 to 99.4%, the inhibition (HeLa [2]) was 92 to 101% and the inhibition (HeLa [3]) was -2.2 to 3.1%. The inhibition (HeLa [4]) was 83.7 to 102%, the inhibition (HeLa [5]) was 86.7 to 101% and the inhibition (HeLa [6]) was -6.6 to 10%. For the same compound, the IC50 [7] was 30 to 119 nM, the inhibition (HeLa [8]) was -7.7 to 1.6% and the inhibition (HeLa [9]) was -4.2 to 0.8%. For the same compound, the inhibition (HeLa [10]) was -2.6 to 0.5% and the inhibition (HeLa [11]) was -6.6 to 60.1%.
